Reference: BindingDB's records for doi:10.1021/acs.jmedchem.5b00686 (University of Hawaii At Hilo, 2015)

Target: Signal transducer and activator of transcription 3 (Homo sapiens, UniProt P40763)
Experiment: Inhibition of Stat3 dimer DNA binding activity in human U373MG cells nuclear extract after 1.5 hrs by EMSA using radiolabeled probe hSIE
Outline: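 Sub-confluent U251MG or U373MG cells treated with compound (5 μM for 0–24 h, or 0–5 μM for 1.5 h). Stat3:DNA bands scanned, quantified and plotted against concentration to derive IC50. Controls were 0.025% DMSO.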

Sequence of Signal transducer and activator of transcription 3 (P40763 whole entry): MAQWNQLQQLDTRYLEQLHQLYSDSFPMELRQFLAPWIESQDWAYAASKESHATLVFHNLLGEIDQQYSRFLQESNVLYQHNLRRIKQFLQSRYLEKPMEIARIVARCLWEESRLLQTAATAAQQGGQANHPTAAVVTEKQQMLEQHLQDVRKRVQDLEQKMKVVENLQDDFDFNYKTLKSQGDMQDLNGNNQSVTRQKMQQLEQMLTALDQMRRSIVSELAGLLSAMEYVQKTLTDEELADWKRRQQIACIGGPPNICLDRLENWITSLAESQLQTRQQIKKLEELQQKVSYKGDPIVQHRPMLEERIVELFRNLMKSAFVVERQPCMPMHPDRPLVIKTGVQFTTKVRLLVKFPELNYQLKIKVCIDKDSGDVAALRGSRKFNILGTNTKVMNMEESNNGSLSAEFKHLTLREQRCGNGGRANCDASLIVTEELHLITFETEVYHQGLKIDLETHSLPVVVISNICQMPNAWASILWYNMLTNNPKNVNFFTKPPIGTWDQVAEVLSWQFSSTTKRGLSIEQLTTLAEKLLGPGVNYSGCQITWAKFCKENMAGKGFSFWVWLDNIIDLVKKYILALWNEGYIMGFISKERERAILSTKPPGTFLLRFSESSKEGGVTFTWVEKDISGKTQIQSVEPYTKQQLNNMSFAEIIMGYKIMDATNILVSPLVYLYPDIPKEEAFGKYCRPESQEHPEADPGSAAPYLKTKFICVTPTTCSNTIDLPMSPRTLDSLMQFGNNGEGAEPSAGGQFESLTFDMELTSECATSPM

IC50 [µM] | Compound
4.1 | C/C=C(\C)C(=O)O[C@H]1C[C@@H](C)[C@]2(OC)CC[C@](C)(/C=C3/OC(=O)C(COC(C)=O)=C31)O2 [Vernolide-B]
2.4 | C/C=C(\C)C(=O)OCC1=C2/C(=C\[C@@]3(C)CC[C@](O)(O3)[C@H](C)C[C@@H]2O)OC1=O
